Assay [1] deals with Mahlavu. Kind of assay: Cell cycle arrest in human Mahlavu cells assessed as accumulation of cells at subG1 phase at 1 uM after 24 hrs by propidium iodide staining-based flow cytometric analysis (reference value: 18.3%). It is filed as functional. On the technique in general: A flow cytometer gives signals particle by particle.
For assay [2], the system named is Mahlavu. In words: Modulation of SAPK/JNK phosphorylation at Thr183/Tye185 residues in human Mahlavu cells at 1 uM after 24 to 72 hrs by Western blot analysis. Type of assay: cell-based. On the technique in general: A western blot detects proteins with antibodies after separation by electrophoresis.
Assay [3] concerns Mahlavu. Kind of assay: Induction of apoptosis in human Mahlavu cells assessed as late apoptotic cells at 1 uM after 48 hrs by Annexin V-FITC/propidium iodide staining-based flow cytometric analysis (reference value: 1.45%). Type of assay: functional.
For assay [4], the system named is Mahlavu. Kind of assay: Induction of apoptosis in human Mahlavu cells assessed as viable cells at 1 uM after 48 hrs by Annexin V-FITC/propidium iodide staining-based flow cytometric analysis (reference value: 98.48%). Type of assay: functional. The conditions noted are these: read-out: Activity.
The subject of assay [5] is Huh-7. In words: Cytotoxicity against human HuH7 cells after 72 hrs by RTCA analysis. It is filed as functional, cell-based. The note with it: Huh-7, 72 h. An outline of the steps:
(§1)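 xCELLigence impedance real-time growth assay. Huh7 (2000) or Mahlavu (1000) cells plated, treated after 24 h at log phase with a 2-fold dilution series (4 steps) from a top concentration of 1. Cell index recorded every 10 min for 24 h, then every 30 min. Growth inhibition normalized to DMSO; IC50 taken at 24, 48, 72 h.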

In assay [6] the test system is Huh-7. In words: Induction of apoptosis in human HuH7 cells assessed as late apoptotic cells at 1 uM after 72 hrs by Annexin V-FITC/propidium iodide staining-based flow cytometric analysis (reference value: 2.34%). It is filed as functional.
The test system of assay [7] is MCF7. In words: Cytotoxicity against human MCF7 cells after 72 hrs by SRB assay. Type of assay: functional, cell-based. The conditions noted are these: Homo sapiens, MCF7, 72 h; read-out: IC50. An outline of the steps: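 SRB assay. Cells plated per well (HCT116 3000; Huh7, Hep3B, HepG2, MCF-7 2000; Mahlavu, FOCUS, SNU475 1000) and grown 24 h. Compounds came from 20 mM DMSO stocks and were tested in triplicate, 40 to 2,5 (or 2,5 to 0,03) per printed range, for 72 h. Cells fixed in 10% TCA, stained with 0.4% SRB, dye dissolved in 10 mM Tris, A515 read. IC50 derived after DMSO normalization.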
In general terms: In SRB staining, fixed cells bind dye roughly in proportion to their protein.

In assay [8] the test system is Huh-7. In words: Cytotoxicity against human HuH7 cells after 48 hrs by RTCA analysis. It is filed as functional, cell-based. The conditions noted are these: Huh-7, 48 h. An outline of the steps:
as §1

In assay [9] the test system is Huh-7. Kind of assay: Induction of apoptosis in human HuH7 cells assessed as early apoptotic cells at 1 uM after 72 hrs by Annexin V-FITC/propidium iodide staining-based flow cytometric analysis (reference value: 0.03%). Type of assay: functional.
Assay [10] has as its system Huh-7. In words: Down-regulation of cyclin-B1 protein expression in human HuH7 cells at 1 uM after 24 to 72 hrs by Western blot analysis. It is filed as functional, cell-based.
The subject of assay [11] is Mahlavu. Kind of assay: Induction of apoptosis in human Mahlavu cells assessed as viable cells at 1 uM after 24 hrs by Annexin V-FITC/propidium iodide staining-based flow cytometric analysis (reference value: 98.51%). Type of assay: functional. The note with it: read-out: Activity.
For assay [12], the system named is Mahlavu. In words: Cell cycle arrest in human Mahlavu cells assessed as accumulation of cells at subG1 phase at 1 uM after 72 hrs by propidium iodide staining-based flow cytometric analysis (reference value: 22.4%). It is filed as functional.
The target in assay [13] is RAC-alpha serine/threonine-protein kinase (Homo sapiens) (UniProt P31749). In words: Inhibition of Akt phosphorylation in human Mahlavu cells at 1 uM after 72 hrs by Western blot analysis. It is filed as cell-based.
The target is the same in assay [14]. In words: Inhibition of Akt phosphorylation in human HuH7 cells at 1 uM after 72 hrs by Western blot analysis. It is filed as cell-based.
The target is the same in assay [15]. In words: Inhibition of AKT phosphorylation in human Mahlavu cells at 1 uM after 24 to 72 hrs by Western blot analysis. Type of assay: cell-based.

Calls of active or inactive are those of the source. The rule behind the calls is not given here.

A word on the IC50: it is the concentration needed to halve the response being measured.

Sequence of RAC-alpha serine/threonine-protein kinase (Homo sapiens) (P31749 whole entry): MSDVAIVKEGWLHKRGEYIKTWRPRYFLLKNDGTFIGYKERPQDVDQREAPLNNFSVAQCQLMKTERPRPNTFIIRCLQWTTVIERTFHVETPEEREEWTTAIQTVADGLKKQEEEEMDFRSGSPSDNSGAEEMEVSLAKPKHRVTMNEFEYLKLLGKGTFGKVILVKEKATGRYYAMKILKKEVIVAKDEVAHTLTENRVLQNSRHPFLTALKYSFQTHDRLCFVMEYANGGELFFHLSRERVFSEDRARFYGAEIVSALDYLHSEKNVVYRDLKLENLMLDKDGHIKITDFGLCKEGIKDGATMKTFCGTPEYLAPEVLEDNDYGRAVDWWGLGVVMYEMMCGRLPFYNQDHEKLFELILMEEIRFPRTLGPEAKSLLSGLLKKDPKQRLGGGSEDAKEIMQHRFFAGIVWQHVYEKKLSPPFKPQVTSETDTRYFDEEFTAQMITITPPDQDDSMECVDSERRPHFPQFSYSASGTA

`COc1ccc2c3c(c4cc(OC)c(OC)cc4c2c1)CN1CCCC[C@@H]1C3`: the Activity in assay [1] is 15%; in assay [3] it was 7.07%; in assay [6], 16.15%; in [9], 0.1%; in assay [12], 26.9%. The result in assay [2] and in [10] was Active. For the same molecule, the viability at 1 µM in assay [4] came out at 91.8%; in assay [11], 94.2%. Also, the values for the IC50 in [5], in assay [7] and in assay [8] were 700 nM, 5 nM and 700 nM, respectively.
Turning to `COc1ccc2c3c(c4cc(OC)c(OC)cc4c2c1)CN1CCCCC1C3O` (racemic), the Activity is reported as 16.5% in assay [1]; 0.98% in assay [3]; 17.97% in [6]; 0.2% in assay [9]; 48.9% in assay [12]. Moreover, the result in assay [2] and in [10] was Active. Besides, the inhibition entry in assay [13], in assay [14] and in assay [15] was “Active” in each case. For the same molecule, the figures for the viability at 1 µM in assay [4] and in [11] were 99% and 98.3%, respectively. Further, the values for the IC50 in assay [5], in assay [7] and in assay [8] were 400 nM, 1 nM and 500 nM, respectively.
